Data from ChEMBL document CHEMBL4431340, “Pyridyl-alanine as a Hydrophilic, Aromatic Element in Peptide Structural Optimization” (J Med Chem, 2016).
Calls of active or inactive are those of the source. The calls are words filed in the database; no cut-off is given here. Non-standard residues stand in square brackets, D forms with d. Residues, ends and D or L forms follow the SMILES beside them. 3Pal = N[C@@H](Cc1cccnc1)C(=O)O; Aib = CC(C)(N)C(=O)O

Tests used:
[1] = Aqueous solubility of the compound in PBS assessed as precipitate formation at pH 7 after 1 hr; conditions: buffer, pH 7, 1 h
Rattus norvegicus [2] = test: Antihypoglycemic activity in lean Wistar rat assessed as prevention of insulin-induced glucose reduction at 15 nmol/kg, ip after 30 mins by glucometer; assay type: functional, organism-based
Method in brief: (§1)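 Lean rats received a fixed insulin dose chosen to induce hypoglycemia, together with peptide or vehicle. Blood glucose was followed for 60 min after administration. Groups were compared by one-way ANOVA with Dunnett's test against the insulin group, with P < 0.05 taken as significant.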

Rattus norvegicus [3] = test: Hyperglycemic activity in lean Wistar rat assessed as elevation of plasma glucose levels at 10 nmol/kg, ip after 120 mins in absence of insulin by glucometer; assay type: functional, organism-based
Rattus norvegicus [4] = test: Antihypoglycemic activity in lean Wistar rat assessed as prevention of insulin-induced glucose reduction at 15 nmol/kg, ip after 60 mins by glucometer; assay type: functional, organism-based
Method in brief: as §1

[5] = Aqueous solubility of the compound in PBS at 1 to 10 mg/ml assessed as precipitate formation at pH 7 at 4 degC after 7 days; assay type: physicochemical; conditions: buffer, pH 7, 168 h
[6] = biological target: Glucagon receptor (Homo sapiens) (UniProt P47871); test: Activation of glucagon receptor (unknown origin) transfected in HEK293 cells co-transfected with luciferase reporter gene linked CRE element assessed as compound EC50 preincubated in PBS buffer for 4 weeks at elevated temperature and pH 7 followed by protein addition measured after 5 hrs in presence of luclite substrate by liquid scintillation counting relative to control; assay type: functional, cell-based
Chain of Glucagon receptor (Homo sapiens) (P47871 whole entry): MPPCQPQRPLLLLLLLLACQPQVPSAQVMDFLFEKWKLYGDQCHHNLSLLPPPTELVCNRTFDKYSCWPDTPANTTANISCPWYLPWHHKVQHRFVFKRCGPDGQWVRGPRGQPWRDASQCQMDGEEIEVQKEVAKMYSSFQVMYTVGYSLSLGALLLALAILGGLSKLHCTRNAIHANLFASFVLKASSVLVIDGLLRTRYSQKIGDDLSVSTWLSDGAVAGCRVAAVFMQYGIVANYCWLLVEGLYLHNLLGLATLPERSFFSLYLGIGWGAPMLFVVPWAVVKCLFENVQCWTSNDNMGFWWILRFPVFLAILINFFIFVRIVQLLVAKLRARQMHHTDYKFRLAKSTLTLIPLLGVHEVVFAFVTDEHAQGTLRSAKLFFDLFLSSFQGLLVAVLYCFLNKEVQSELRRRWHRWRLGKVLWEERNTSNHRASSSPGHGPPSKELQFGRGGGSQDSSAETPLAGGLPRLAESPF
Method in brief: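 Analog incubated at 2.0 mg/mL in 50 mM sodium phosphate, 150 mM NaCl at pH 7 (also pH 5, 6), 37 °C, stirred at 200 rpm for 1 and 4 weeks. T=0 reference kept at -45 °C. […] Cells exposed to serial dilutions for 5 h at 37 °C, then LucLite luminescence read. Reported as percent change in EC50.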

Sus scrofa = test: Antihypoglycemic activity in diabetic Yucatan pig assessed as prevention of insulin detemir-induced blood glucose reduction at 10 nmol/kg, sc administered 240 mins post insulin detemir challenge measured during compound dosing by glucometer

solubility [1] | solubility [5] | Molecule | also measured
> 1 mg/mL | – | CSCC[C@H](NC(=O)[C@H](CC(C)C)NC(=O)[C@H](Cc1c[nH]c2ccccc12)NC(=O)[C@H](CCC(N)=O)NC(=O)[C@@H](NC(=O)[C@H](Cc1ccccc1)NC(=O)[C@H](CC(=O)O)NC(=O)[C@H](CCC(N)=O)NC(=O)[C@H](C)NC(=O)[C@H](CCCNC(=N)N)NC(=O)[C@H](CCCNC(=N)N)NC(=O)C(C)(C)NC(=O)[C@H](CC(=O)O)NC(=O)[C@H](CC(C)C)NC(=O)[C@H](Cc1ccc(O)cc1)NC(=O)[C@H](CCCCN)NC(=O)[C@H](CO)NC(=O)[C@H](Cc1cccnc1)NC(=O)[C@H](CC(=O)O)NC(=O)[C@H](CO)NC(=O)[C@@H](NC(=O)[C@H](Cc1ccccc1)NC(=O)[C@@H](NC(=O)CNC(=O)[C@H](CCC(N)=O)NC(=O)[C@H](CO)NC(=O)[C@@H](N)Cc1cnc[nH]1)[C@@H](C)O)[C@@H](C)O)C(C)C)C(=O)N[C@@H](CC(N)=O)C(=O)N[C@H](C(=O)O)[C@@H](C)O | –
> 15 mg/mL | – | CSCC[C@H](NC(=O)[C@H](CC(C)C)NC(=O)[C@H](Cc1c[nH]c2ccccc12)NC(=O)[C@H](CCC(N)=O)NC(=O)[C@@H](NC(=O)[C@H](Cc1ccccc1)NC(=O)[C@H](CC(=O)O)NC(=O)[C@H](CCC(N)=O)NC(=O)[C@H](C)NC(=O)[C@H](CCCNC(=N)N)NC(=O)[C@H](CCCNC(=N)N)NC(=O)C(C)(C)NC(=O)[C@H](CC(=O)O)NC(=O)[C@H](CC(C)C)NC(=O)[C@H](Cc1cccnc1)NC(=O)[C@H](CCCCN)NC(=O)[C@H](CO)NC(=O)[C@H](Cc1cccnc1)NC(=O)[C@H](CC(=O)O)NC(=O)[C@H](CO)NC(=O)[C@@H](NC(=O)[C@H](Cc1ccccc1)NC(=O)[C@@H](NC(=O)CNC(=O)[C@H](CCC(N)=O)NC(=O)[C@H](CO)NC(=O)[C@@H](N)Cc1cnc[nH]1)[C@@H](C)O)[C@@H](C)O)C(C)C)C(=O)N[C@@H](CC(N)=O)C(=O)N[C@H](C(=O)O)[C@@H](C)O | –
> 1 mg/mL | – | CSCC[C@H](NC(=O)[C@H](CC(C)C)NC(=O)[C@H](Cc1c[nH]c2ccccc12)NC(=O)[C@H](CCC(N)=O)NC(=O)[C@@H](NC(=O)[C@H](Cc1ccccc1)NC(=O)[C@H](CC(=O)O)NC(=O)[C@H](CCC(N)=O)NC(=O)[C@H](C)NC(=O)[C@H](CCCNC(=N)N)NC(=O)[C@H](CCCNC(=N)N)NC(=O)C(C)(C)NC(=O)[C@H](CC(=O)O)NC(=O)[C@H](CC(C)C)NC(=O)[C@H](Cc1ccc(O)cc1)NC(=O)[C@H](CCCCN)NC(=O)[C@H](CO)NC(=O)[C@H](Cc1ccc(O)cc1)NC(=O)[C@H](CC(=O)O)NC(=O)[C@H](CO)NC(=O)[C@@H](NC(=O)[C@H](Cc1cccnc1)NC(=O)[C@@H](NC(=O)CNC(=O)[C@H](CCC(N)=O)NC(=O)[C@H](CO)NC(=O)[C@@H](N)Cc1cnc[nH]1)[C@@H](C)O)[C@@H](C)O)C(C)C)C(=O)N[C@@H](CC(N)=O)C(=O)N[C@H](C(=O)O)[C@@H](C)O | –
– | – | GLUCAGON | Activity (Rattus norvegicus [2]): inactive; Activity (Rattus norvegicus [3]): Active; Activity (Rattus norvegicus [4]): Active
> 15 mg/mL | Soluble | CSCC[C@H](NC(=O)[C@H](CC(C)C)NC(=O)[C@H](Cc1c[nH]c2ccccc12)NC(=O)[C@H](CCC(N)=O)NC(=O)[C@@H](NC(=O)[C@H](Cc1ccccc1)NC(=O)[C@H](CC(=O)O)NC(=O)[C@H](CCC(N)=O)NC(=O)[C@H](C)NC(=O)[C@H](CCCNC(=N)N)NC(=O)[C@H](CCCNC(=N)N)NC(=O)C(C)(C)NC(=O)[C@H](CC(=O)O)NC(=O)[C@H](CC(C)C)NC(=O)[C@H](Cc1ccncc1)NC(=O)[C@H](CCCCN)NC(=O)[C@H](CO)NC(=O)[C@H](Cc1ccncc1)NC(=O)[C@H](CC(=O)O)NC(=O)[C@H](CO)NC(=O)[C@@H](NC(=O)[C@H](Cc1ccncc1)NC(=O)[C@@H](NC(=O)CNC(=O)[C@H](CCC(N)=O)NC(=O)[C@H](CO)NC(=O)[C@@H](N)Cc1cnc[nH]1)[C@@H](C)O)[C@@H](C)O)C(C)C)C(=O)N[C@@H](CC(N)=O)C(=O)N[C@H](C(=O)O)[C@@H](C)O | –
> 1 mg/mL | – | CSCC[C@H](NC(=O)[C@H](CC(C)C)NC(=O)[C@H](Cc1c[nH]c2ccccc12)NC(=O)[C@H](CCC(N)=O)NC(=O)[C@@H](NC(=O)[C@H](Cc1ccccc1)NC(=O)[C@H](CC(=O)O)NC(=O)[C@H](CCC(N)=O)NC(=O)[C@H](C)NC(=O)[C@H](CCCNC(=N)N)NC(=O)[C@H](CCCNC(=N)N)NC(=O)C(C)(C)NC(=O)[C@H](CC(=O)O)NC(=O)[C@H](CC(C)C)NC(=O)[C@H](Cc1ccncc1)NC(=O)[C@H](CCCCN)NC(=O)[C@H](CO)NC(=O)[C@H](Cc1ccc(O)cc1)NC(=O)[C@H](CC(=O)O)NC(=O)[C@H](CO)NC(=O)[C@@H](NC(=O)[C@H](Cc1ccccc1)NC(=O)[C@@H](NC(=O)CNC(=O)[C@H](CCC(N)=O)NC(=O)[C@H](CO)NC(=O)[C@@H](N)Cc1cnc[nH]1)[C@@H](C)O)[C@@H](C)O)C(C)C)C(=O)N[C@@H](CC(N)=O)C(=O)N[C@H](C(=O)O)[C@@H](C)O | –
> 15 mg/mL | Soluble | CSCC[C@H](NC(=O)[C@H](CC(C)C)NC(=O)[C@H](Cc1c[nH]c2ccccc12)NC(=O)[C@H](CCC(N)=O)NC(=O)[C@@H](NC(=O)[C@H](Cc1ccccc1)NC(=O)[C@H](CC(=O)O)NC(=O)[C@H](CCC(N)=O)NC(=O)[C@H](C)NC(=O)[C@H](CCCNC(=N)N)NC(=O)[C@H](CCCNC(=N)N)NC(=O)C(C)(C)NC(=O)[C@H](CC(=O)O)NC(=O)[C@H](CC(C)C)NC(=O)[C@H](Cc1ccncc1)NC(=O)[C@H](CCCCN)NC(=O)[C@H](CO)NC(=O)[C@H](Cc1ccncc1)NC(=O)[C@H](CC(=O)O)NC(=O)[C@H](CO)NC(=O)[C@@H](NC(=O)[C@H](Cc1ccccc1)NC(=O)[C@@H](NC(=O)CNC(=O)[C@H](CCC(N)=O)NC(=O)[C@H](CO)NC(=O)[C@@H](N)Cc1cnc[nH]1)[C@@H](C)O)[C@@H](C)O)C(C)C)C(=O)N[C@@H](CC(N)=O)C(=O)N[C@H](C(=O)O)[C@@H](C)O | –
> 15 mg/mL | Soluble | CSCC[C@H](NC(=O)[C@H](CC(C)C)NC(=O)[C@H](Cc1c[nH]c2ccccc12)NC(=O)[C@H](CCC(N)=O)NC(=O)[C@@H](NC(=O)[C@H](Cc1ccccc1)NC(=O)[C@H](CC(=O)O)NC(=O)[C@H](CCC(N)=O)NC(=O)[C@H](C)NC(=O)[C@H](CCCNC(=N)N)NC(=O)[C@H](CCCNC(=N)N)NC(=O)C(C)(C)NC(=O)[C@H](CC(=O)O)NC(=O)[C@H](CC(C)C)NC(=O)[C@H](Cc1cccnc1)NC(=O)[C@H](CCCCN)NC(=O)[C@H](CO)NC(=O)[C@H](Cc1cccnc1)NC(=O)[C@H](CC(=O)O)NC(=O)[C@H](CO)NC(=O)[C@@H](NC(=O)[C@H](Cc1cccnc1)NC(=O)[C@@H](NC(=O)CNC(=O)[C@H](CCC(N)=O)NC(=O)[C@H](CO)NC(=O)[C@@H](N)Cc1cnc[nH]1)[C@@H](C)O)[C@@H](C)O)C(C)C)C(=O)N[C@@H](CC(N)=O)C(=O)N[C@H](C(=O)O)[C@@H](C)O | Activity (Rattus norvegicus [2]): inactive; Activity [6]: 82%; Activity (Sus scrofa): Active; Activity (Rattus norvegicus [3]): Active; Activity (Rattus norvegicus [4]): Active
> 15 mg/mL | Soluble | CSCC[C@H](NC(=O)[C@H](CC(C)C)NC(=O)[C@H](Cc1c[nH]c2ccccc12)NC(=O)[C@H](CCC(N)=O)NC(=O)[C@@H](NC(=O)[C@H](Cc1cccnc1)NC(=O)[C@H](CC(=O)O)NC(=O)[C@H](CCC(N)=O)NC(=O)[C@H](C)NC(=O)[C@H](CCCNC(=N)N)NC(=O)[C@H](CCCNC(=N)N)NC(=O)C(C)(C)NC(=O)[C@H](CC(=O)O)NC(=O)[C@H](CC(C)C)NC(=O)[C@H](Cc1cccnc1)NC(=O)[C@H](CCCCN)NC(=O)[C@H](CO)NC(=O)[C@H](Cc1cccnc1)NC(=O)[C@H](CC(=O)O)NC(=O)[C@H](CO)NC(=O)[C@@H](NC(=O)[C@H](Cc1cccnc1)NC(=O)[C@@H](NC(=O)CNC(=O)[C@H](CCC(N)=O)NC(=O)[C@H](CO)NC(=O)[C@@H](N)Cc1cnc[nH]1)[C@@H](C)O)[C@@H](C)O)C(C)C)C(=O)N[C@@H](CC(N)=O)C(=O)N[C@H](C(=O)O)[C@@H](C)O (H-HSQGT[3Pal]TSD[3Pal]SK[3Pal]LD[Aib]RRAQD[3Pal]VQWLMNT-OH) | –
> 1 mg/mL | – | CSCC[C@H](NC(=O)[C@H](CC(C)C)NC(=O)[C@H](Cc1c[nH]c2ccccc12)NC(=O)[C@H](CCC(N)=O)NC(=O)[C@@H](NC(=O)[C@H](Cc1ccccc1)NC(=O)[C@H](CC(=O)O)NC(=O)[C@H](CCC(N)=O)NC(=O)[C@H](C)NC(=O)[C@H](CCCNC(=N)N)NC(=O)[C@H](CCCNC(=N)N)NC(=O)C(C)(C)NC(=O)[C@H](CC(=O)O)NC(=O)[C@H](CC(C)C)NC(=O)[C@H](Cc1cccnc1)NC(=O)[C@H](CCCCN)NC(=O)[C@H](CO)NC(=O)[C@H](Cc1ccc(O)cc1)NC(=O)[C@H](CC(=O)O)NC(=O)[C@H](CO)NC(=O)[C@@H](NC(=O)[C@H](Cc1ccccc1)NC(=O)[C@@H](NC(=O)CNC(=O)[C@H](CCC(N)=O)NC(=O)[C@H](CO)NC(=O)[C@@H](N)Cc1cnc[nH]1)[C@@H](C)O)[C@@H](C)O)C(C)C)C(=O)N[C@@H](CC(N)=O)C(=O)N[C@H](C(=O)O)[C@@H](C)O | –
